From PubChem
Mdm2-MdmX inh: human Mdm2/MdmX binding inhibition; SaOS-2 split-luciferase Mdm2/MdmX complementation, luminescence; inhibition, % at 8 µM; 330,000 compounds, 3% hits; AID 485346; O15151+Q00987;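 active = inhibition of at least 50% at 8 µM in the primary screen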
Target sequence (O15151 whole entry, looked up): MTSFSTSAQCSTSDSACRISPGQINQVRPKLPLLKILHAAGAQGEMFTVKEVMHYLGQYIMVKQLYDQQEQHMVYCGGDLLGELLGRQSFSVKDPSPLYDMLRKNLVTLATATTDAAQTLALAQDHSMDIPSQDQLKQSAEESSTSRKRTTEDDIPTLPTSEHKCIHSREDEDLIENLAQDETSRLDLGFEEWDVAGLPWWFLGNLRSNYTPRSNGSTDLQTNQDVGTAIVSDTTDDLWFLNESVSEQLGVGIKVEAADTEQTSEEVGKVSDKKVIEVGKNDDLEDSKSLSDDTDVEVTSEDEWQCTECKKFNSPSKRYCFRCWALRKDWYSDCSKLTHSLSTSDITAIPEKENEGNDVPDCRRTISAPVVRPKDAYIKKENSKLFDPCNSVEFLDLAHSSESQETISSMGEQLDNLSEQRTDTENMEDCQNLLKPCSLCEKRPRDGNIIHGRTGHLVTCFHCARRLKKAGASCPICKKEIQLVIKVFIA
Target sequence (Q00987 whole entry, looked up): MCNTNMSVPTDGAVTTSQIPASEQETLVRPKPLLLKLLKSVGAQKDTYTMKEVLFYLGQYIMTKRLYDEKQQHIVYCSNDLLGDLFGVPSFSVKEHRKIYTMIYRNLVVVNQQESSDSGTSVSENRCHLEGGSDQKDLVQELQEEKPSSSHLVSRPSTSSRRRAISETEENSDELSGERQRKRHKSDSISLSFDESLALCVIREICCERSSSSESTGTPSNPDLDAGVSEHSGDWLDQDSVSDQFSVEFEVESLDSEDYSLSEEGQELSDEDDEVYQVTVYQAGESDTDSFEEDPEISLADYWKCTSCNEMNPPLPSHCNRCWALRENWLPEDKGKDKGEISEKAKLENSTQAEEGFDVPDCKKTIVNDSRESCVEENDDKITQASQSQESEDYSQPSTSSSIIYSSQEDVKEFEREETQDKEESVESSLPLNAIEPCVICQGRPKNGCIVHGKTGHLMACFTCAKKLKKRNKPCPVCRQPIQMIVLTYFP
SKKanGAS inh: inhibitors of SKKanGAS S. pyogenes growth in kanamycin (SK-promoter or general growth effect) | BacTiter-Glo, 6 h | inhibition, % at 7.5 µM | 300,000 compounds, 1.3% hits;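 active = mean replicate score, as percent of positive control median, at least 50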;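 note: strain carries kanamycin resistance gene driven by streptokinase promoter and grows in 40 µg/ml kanamycin; loss of luminescence reflects streptokinase promoter inhibition or plain growth inhibition; 0% = median of DMSO wells and 100% = positive control at its reference dose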
Beta cell apopt: beta cell apoptosis inhibition | INS-1E cytokine-induced death, ATP luminescence, 48 h; percent of positive-control rescue, neutral wells zero | protection from apoptosis, % (test concentration not listed) | 300,000 compounds, 0.8% hits | AID 435005;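 active = Every replicate reaches about 75%, or at least half do and their mean reaches it too, limit read from the data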;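 note: 0% = cytokine-treated negative control wells and 100% = positive control rescue; higher means more ATP so stronger rescue from cytokine killing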
Calb FLC: C. albicans growth modulation with fluconazole; 300,000 compounds, 0.57% hits; C. albicans CaCi-2 (fluconazole-resistant clinical isolate) + fluconazole, Alamar Blue growth, 48 h; growth inhibition, % (test concentration not listed);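 active = growth inhibition above about 58% in most replicates, limit read from the data, passing the limit was not always enough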;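 note: all wells also contain fluconazole at 8 µg/ml as a sub-toxic cotreatment; 0% = median of DMSO wells and 100% = median of geldanamycin control wells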
T cruzi inh: blocks replication of Trypanosoma cruzi; T. cruzi beta-gal in NIH3T3, luminescence, 90 h; inhibition, % (concentration not given with the values); 300,000 compounds, 1.4% hits; AID 1885;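 active = mean inhibition across valid replicates above about 55%, limit read from the data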;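 note: signal also drops with host cell toxicity which is not excluded here; 0% = plate median of DMSO wells and 100% = zero luminescence signal; higher percent means less beta-gal luminescence so fewer parasites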
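System: mouse NIH/3T3 fibroblasts infected with β-gal-expressing T. cruzi Tulahuen C4 / Input: NIH/3T3 cells, 5,000 per well / Buffer or medium: Low-serum DMEM with 2% FBS / Probe or stimulus: 5000 reporter trypomastigotes per well / Schedule: ≥90 h infection period, 3 h prior cell attachment / Measured by: GalScreen luminescence, 60 min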
CSC inhib: blocks cancer stem cells; cancer stem cell-like cells viability, luminescence; inhibition, % at 7.5 µM; 300,000 compounds, 1.1% hits; AID 2717; in the data active = inhibition above about 75%; tested in HMLE shEcad cells
Starred values were filed as active, the others as inactive. In the library only some 5.7% were active in any assay of this set; here they are far more common.

What do the screens show for `Cc1cc(C)n(-c2nc(NCCC(C)C)c3c4c(sc3n2)COC(C)(C)C4)n1`?
SKKanGAS inh: 65*; Calb FLC: 2; T cruzi inh: 76*

Results for Cc1ccc(S(=O)c2snnc2C)cc1 (stereo unspecified) ?
Mdm2-MdmX inh: -7; SKKanGAS inh: -3; Calb FLC: -1; T cruzi inh: 6

How did Cc1cc(C)c(C)c(OCCCOc2cccc3cccnc23)c1 do in these assays?
Mdm2-MdmX inh: -32; SKKanGAS inh: 61*; Beta cell apopt: 0; Calb FLC: -5; T cruzi inh: 25; CSC inhib: 28

What do the screens show for `O=C1CC(c2ccccc2)CC2=C1C=Nc1ccccc1N2` (stereo unspecified)?
Mdm2-MdmX inh: 31; SKKanGAS inh: -2; Beta cell apopt: -11; Calb FLC: -2; T cruzi inh: -3; CSC inhib: 42

How did COc1ccc(CCN(C)C(=O)c2cc(-c3ccccc3)nc3ccc(C)cc23)cc1OC do in these assays?
Mdm2-MdmX inh: 2; SKKanGAS inh: -6; Beta cell apopt: -5; Calb FLC: 34; T cruzi inh: 19; CSC inhib: -19

Results for CC(=O)c1cnc(Nc2cccc(Cl)c2Cl)s1 ?
Mdm2-MdmX inh: -5; SKKanGAS inh: -2; Beta cell apopt: 1; Calb FLC: 79*; T cruzi inh: 13; CSC inhib: 1

Results for O=C(NCc1ccco1)c1ccc([N+](=O)[O-])o1 ?
Mdm2-MdmX inh: 6; SKKanGAS inh: 22; Beta cell apopt: -3; Calb FLC: 25; T cruzi inh: 73*; CSC inhib: 1

How did O=C(NCC(c1cccs1)N1CCOCC1)c1cn(-c2ccccc2)nc1-c1ccccc1 (stereo unspecified) do in these assays?
Mdm2-MdmX inh: 29; Beta cell apopt: 7

How did CN1c2ccccc2C(C)(C)C12C=Nc1c(ccc3ccccc13)O2 (stereo unspecified) do in these assays?
Mdm2-MdmX inh: 44; SKKanGAS inh: 105*; Beta cell apopt: 1; Calb FLC: 38; T cruzi inh: 16; CSC inhib: 23

Results for Fc1ccc(NC(=S)NC2CCN(Cc3ccccc3)CC2)cc1 ?
Mdm2-MdmX inh: -1; SKKanGAS inh: 1; Beta cell apopt: 3; Calb FLC: -21

Results for CC(Nc1nc(-c2ccncc2)nc2ccccc12)c1ccccc1 (stereo unspecified) ?
Mdm2-MdmX inh: 34; SKKanGAS inh: 1; Beta cell apopt: -10; Calb FLC: -16; T cruzi inh: 61*; CSC inhib: 67

How did COc1ccccc1-n1c(C)cc(SC)c(C(C)=O)c1=S do in these assays?
Mdm2-MdmX inh: -4; SKKanGAS inh: 0; Beta cell apopt: 0; Calb FLC: 86*; T cruzi inh: -2; CSC inhib: 10

Results for Cc1nc(NC(=O)c2ccco2)sc1-c1csc(Nc2ccc(Cl)cc2Cl)n1 ?
Mdm2-MdmX inh: 30; SKKanGAS inh: 32; Beta cell apopt: 11; Calb FLC: 2; T cruzi inh: 59*; CSC inhib: 57

How did O=C(Nc1ccccc1)OC1CCC2CC1CCC2OC(=O)Nc1ccccc1 (stereo unspecified) do in these assays?
Mdm2-MdmX inh: 18; SKKanGAS inh: 52*; Beta cell apopt: 29; Calb FLC: -1; T cruzi inh: 48; CSC inhib: 68

What do the screens show for `O=[N+]([O-])c1ccc(N2CCN(C(=S)Nc3ccc(F)cc3)CC2)cc1`?
Mdm2-MdmX inh: 5; SKKanGAS inh: -2; Beta cell apopt: 76*; Calb FLC: -17; T cruzi inh: -99; CSC inhib: 16

What do the screens show for `COc1cc2oc3ccc(C#Cc4ccccn4)cc3c(=O)c2cc1OC`?
Mdm2-MdmX inh: 9; SKKanGAS inh: 9; Calb FLC: 57; T cruzi inh: 59*; CSC inhib: 7

What do the screens show for `CCCCCCCCCC(=O)N/N=C(\C)c1cccnc1`?
Mdm2-MdmX inh: -9; SKKanGAS inh: -10; Beta cell apopt: 2; Calb FLC: -22; T cruzi inh: 62*; CSC inhib: 13

Results for CCN(CC)S(=O)(=O)c1cccc(NC(=O)C2CC(=O)N(c3ccc4c(c3)OCCO4)C2)c1 (stereo unspecified) ?
Mdm2-MdmX inh: 36; SKKanGAS inh: 2; Beta cell apopt: 5; Calb FLC: -1; T cruzi inh: 1; CSC inhib: -10

Results for Cc1ccc(C2C(/C=C3/SC(=S)NC3=O)=C(c3cccs3)Oc3ccccc32)cc1 (stereo unspecified) ?
Mdm2-MdmX inh: 43; SKKanGAS inh: 113*; Beta cell apopt: 18; Calb FLC: 4; T cruzi inh: -12; CSC inhib: 108*

Results for COc1ccc(S(=O)(=O)N(C)C[C@H]2Oc3c(NS(=O)(=O)c4ccc(F)cc4)cccc3C(=O)N([C@H](C)CO)C[C@@H]2C)cc1 ?
Mdm2-MdmX inh: 16; Beta cell apopt: -10; CSC inhib: -17

What do the screens show for `CCCC(c1nnnn1CS(=O)(=O)c1ccc(C)cc1)N1CCN(c2ccccc2)CC1` (stereo unspecified)?
Mdm2-MdmX inh: 18; SKKanGAS inh: 6; Calb FLC: -9; T cruzi inh: 16; CSC inhib: -21

How did O=C(NC(=S)Nc1ccc(N2CCOCC2)c(Cl)c1)c1cncc(Br)c1 do in these assays?
Mdm2-MdmX inh: 20; SKKanGAS inh: 71*; Beta cell apopt: -3; Calb FLC: 9; T cruzi inh: -9; CSC inhib: -1

What do the screens show for `COc1ccc(C(=O)NNC(=S)NC(=O)c2ccco2)cc1`?
Mdm2-MdmX inh: 11; SKKanGAS inh: 81*; Beta cell apopt: 29; Calb FLC: inconclusive; T cruzi inh: 12; CSC inhib: 8

How did CCOc1ncccc1C(=O)Nc1cc(S(=O)(=O)N2CCCCC2)ccc1C do in these assays?
Mdm2-MdmX inh: -7; Beta cell apopt: 2

What do the screens show for `Cc1nn(-c2ccccc2)c(C)c1-c1cc(C(=O)N/N=C/c2ccc(O)cc2)[nH]n1`?
Mdm2-MdmX inh: 22; SKKanGAS inh: 9; Beta cell apopt: 24; Calb FLC: -4; T cruzi inh: -4; CSC inhib: 75*

How did Cc1ccc(NC(=O)COC(=O)C2=NN(c3ccccc3)C(=O)CC2)c(Br)c1 do in these assays?
Mdm2-MdmX inh: -16; Beta cell apopt: -10

Results for Cc1csc(NC(=O)Nc2ccc(Cl)cc2)n1 ?
Mdm2-MdmX inh: -19; SKKanGAS inh: -6; Beta cell apopt: 2; Calb FLC: -23; T cruzi inh: 10; CSC inhib: 1

Results for Cc1cc(CN2CCN(CCC#N)CC2)c(O)c(C2(C)CCCCC2)c1 ?
Mdm2-MdmX inh: 7; SKKanGAS inh: 26; Beta cell apopt: 7; T cruzi inh: 55*; CSC inhib: -21
